Assay type in all cases: cell-based
The target of assay [1] is Histone-lysine N-methyltransferase EZH2 (Mus musculus) (UniProt Q61188). Put plainly: Inhibition of EZH2 in mouse B16-F1 migrating cells assessed as fold change in H3K27me3-independent regulated Ahnak-mRNA expression at 3 uM measured by […] analysis relative to control cells. Summed up: (§1)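 Confluent B16-F1 cells on fibronectin-coated plates were scratched at multiple sites, washed once with DMEM and left to migrate 3 h in growth medium (37 °C, 7% CO2); unscratched cells served as control. GSK343 (3 µM) was added 3 h before lysis. Poly A mRNA was sequenced (RNA-seq), with 5 replicates for untreated and 3 for treated cells. Differential expression was called by linear model with batch correction, at FDR <0.05 and fold change ≥1.3.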
Chain of Histone-lysine N-methyltransferase EZH2 (Mus musculus) (Q61188 whole entry): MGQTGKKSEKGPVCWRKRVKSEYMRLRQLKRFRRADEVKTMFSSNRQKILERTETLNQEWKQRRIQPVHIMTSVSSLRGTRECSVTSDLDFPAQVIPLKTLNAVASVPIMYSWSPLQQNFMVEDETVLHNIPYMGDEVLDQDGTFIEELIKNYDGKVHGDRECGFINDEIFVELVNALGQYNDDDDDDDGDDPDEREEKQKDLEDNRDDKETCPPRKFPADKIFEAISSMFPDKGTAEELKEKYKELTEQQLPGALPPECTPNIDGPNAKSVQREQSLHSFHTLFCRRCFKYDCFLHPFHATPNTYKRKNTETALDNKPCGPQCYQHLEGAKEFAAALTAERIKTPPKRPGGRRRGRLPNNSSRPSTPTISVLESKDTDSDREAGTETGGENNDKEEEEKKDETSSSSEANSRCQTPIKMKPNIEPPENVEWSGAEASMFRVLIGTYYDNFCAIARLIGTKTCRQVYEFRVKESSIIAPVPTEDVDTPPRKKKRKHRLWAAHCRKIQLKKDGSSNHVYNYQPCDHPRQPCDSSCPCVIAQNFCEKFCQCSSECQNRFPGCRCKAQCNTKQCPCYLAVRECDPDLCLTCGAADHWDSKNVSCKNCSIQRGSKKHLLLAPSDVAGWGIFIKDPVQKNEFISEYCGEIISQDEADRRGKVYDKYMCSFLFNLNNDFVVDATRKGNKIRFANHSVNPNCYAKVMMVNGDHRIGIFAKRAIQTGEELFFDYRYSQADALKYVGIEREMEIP

Assay [2] shares this target. The assay is described as follows: Inhibition of EZH2 in mouse B16-F1 migrating cells assessed as fold change in H3K27me3-independent regulated Cep152-mRNA expression at 3 uM measured by ChIP-seq analysis relative to control cells. Summed up: as §1
The target is the same in assay [3]. Put plainly: Inhibition of EZH2 in mouse B16-F1 migrating cells assessed as fold change in H3K27me3-buffered regulated Tfcp2-mRNA expression at 3 uM measured by […] analysis relative to control cells. Summed up: as §1
For assay [4] the target is unchanged. Put plainly: Inhibition of EZH2 in mouse B16-F1 migrating cells assessed as fold change in H3K27me3-buffered regulated Ankrd26-mRNA expression at 3 uM measured by […] analysis relative to control cells. Summed up: (§2)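 Confluent B16-F1 cells on fibronectin-coated plates, cultured at 37 °C and 7% CO2, were scratched at multiple sites to induce migration. They were then held 3 h in growth medium containing 3 µM GSK343, with the inhibitor added 3 h before lysis. Unscratched cells served as controls. Poly A mRNA was analysed by RNA-seq (n=3 GSK343, n=5 controls). Linear models removed batch effects, and buffered genes were those altered only under GSK343 (FDR <0.05, fold change >1.3).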

Assay [5] shares this target. The assay is described as follows: Inhibition of EZH2 in mouse B16-F1 migrating cells assessed as fold change in H3K27me3-buffered regulated Tcf7l1-mRNA expression at 3 uM measured by […] analysis relative to control cells. Summed up:
as §1

For assay [6] the target is unchanged. The assay is described as follows: Inhibition of EZH2 in mouse B16-F1 migrating cells assessed as fold change in H3K27me3-buffered regulated 4930503L19Rik-mRNA expression at 3 uM measured by […] analysis relative to control cells. Summed up:
as §2

For assay [7] the target is unchanged. Put plainly: Inhibition of EZH2 in mouse B16-F1 migrating cells assessed as fold change in H3K27me3-buffered regulated Fam184b-mRNA expression at 3 uM measured by […] analysis relative to control cells. Summed up:
as §2

The target is the same in assay [8]. Put plainly: Inhibition of EZH2 in mouse B16-F1 migrating cells assessed as fold change in H3K27me3-buffered regulated Clk1-mRNA expression at 3 uM measured by […] analysis relative to control cells. Summed up: as §2
In assay [9] the target is T1, RNA polymerase II (Mus musculus) (UniProt P08775+Q8CFI7+P97760+A0A3Q4L2S8+Q80UW8+P61219+P62488+Q923G2+P60898+O08740+Q63871+P62876). Put plainly: Inhibition of RNA polymerase II in mouse B16-F1 migrating cells assessed as fold change in Fosb-RNA stability at 0.1 mM measured by ChIP-seq analysis relative to control cells.
The target in assay [10] is T1, RNA polymerase II (Mus musculus). Put plainly: Inhibition of RNA polymerase II in mouse B16-F1 migrating cells assessed as fold change in Grhpr-RNA stability at 0.1 mM measured by ChIP-seq analysis relative to control cells.
Assay [11] has the same target. The assay is described as follows: Inhibition of RNA polymerase II in mouse B16-F1 migrating cells assessed as fold change in Galk1-RNA stability at 0.1 mM measured by ChIP-seq analysis relative to control cells.
The target is the same in assay [12]. Put plainly: Inhibition of RNA polymerase II in mouse B16-F1 migrating cells assessed as fold change in Samd14-RNA stability at 0.1 mM measured by […] analysis relative to control cells.
For assay [13] the target is unchanged. The assay is described as follows: Inhibition of RNA polymerase II in mouse B16-F1 migrating cells assessed as fold change in Arpc4-RNA stability at 0.1 mM measured by […] analysis relative to control cells.
The target is the same in assay [14]. Put plainly: Inhibition of RNA polymerase II in mouse B16-F1 migrating cells assessed as fold change in Nae1-RNA stability at 0.1 mM measured by ChIP-seq analysis relative to control cells.
Assay [15] has the same target. Put plainly: Inhibition of RNA polymerase II in mouse B16-F1 migrating cells assessed as fold change in Bcap29-RNA stability at 0.1 mM measured by […] analysis relative to control cells.
Assay [16] shares this target. The assay is described as follows: Inhibition of RNA polymerase II in mouse B16-F1 migrating cells assessed as fold change in Dido1-RNA stability at 0.1 mM measured by […] analysis relative to control cells. Summed up:
(§3)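 Mouse B16-F1 melanoma cells grown to confluence on fibronectin in DMEM/10% FCS at 37 °C, 7% CO2. Migration induced by multiple scratches and 3 h incubation; unscratched controls. DRB 0.1 mM added 3 h before lysis. RNA from poly A-selected mRNA was sequenced (RNA-seq, three replicates per DRB group). Fold change computed for DRB-treated migrating vs DRB-treated control cells; cutoffs fold change >1.3, FDR <0.05.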

Assay [17] has the same target. Put plainly: Inhibition of RNA polymerase II in mouse B16-F1 migrating cells assessed as fold change in Cd2ap-RNA stability at 0.1 mM measured by […] analysis relative to control cells. Summed up:
as §3

Assay [18] shares this target. The assay is described as follows: Inhibition of RNA polymerase II in mouse B16-F1 migrating cells assessed as fold change in Phf20l1-RNA stability at 0.1 mM measured by […] analysis relative to control cells.
Assay [19] shares this target. Put plainly: Inhibition of RNA polymerase II in mouse B16-F1 migrating cells assessed as fold change in Fxr1-RNA stability at 0.1 mM measured by ChIP-seq analysis relative to control cells.
Assay [20] shares this target. Put plainly: Inhibition of RNA polymerase II in mouse B16-F1 migrating cells assessed as fold change in Polr3f-RNA stability at 0.1 mM measured by […] analysis relative to control cells.
Assay [21] shares this target. The assay is described as follows: Inhibition of RNA polymerase II in mouse B16-F1 migrating cells assessed as fold change in Zfp966-RNA stability at 0.1 mM measured by […] analysis relative to control cells.
Assay [22] has the same target. Put plainly: Inhibition of RNA polymerase II in mouse B16-F1 migrating cells assessed as fold change in Cenpc1-RNA stability at 0.1 mM measured by […] analysis relative to control cells.
Assay [23] shares this target. The assay is described as follows: Inhibition of RNA polymerase II in mouse B16-F1 migrating cells assessed as fold change in Dnttip2-RNA stability at 0.1 mM measured by ChIP-seq analysis relative to control cells. Summed up: as §3
Assay [24] shares this target. Put plainly: Inhibition of RNA polymerase II in mouse B16-F1 migrating cells assessed as fold change in Zfp280c-RNA stability at 0.1 mM measured by […] analysis relative to control cells.

Regarding `CCCc1cc(C)[nH]c(=O)c1CNC(=O)c1cc(-c2ccnc(N3CCN(C)CC3)c2)cc2c1cnn2C(C)C`, the log2FC in assay [1] was 0.4; in [2], -0.48; in assay [3], -0.38; in assay [4] it was -0.47; in [5] it was -0.48; in assay [6], -0.64. Besides, the log2FC in assay [7] is -0.72; in assay [8] it was -0.75.
Take `OC[C@H]1O[C@@H](n2cnc3cc(Cl)c(Cl)cc32)[C@H](O)[C@@H]1O`: the log2FC was 2.03 in assay [9]; 1.02 in assay [10]; 0.67 in assay [11]; 0.46 in assay [12]; 0.44 in assay [13]; -0.43 in [14]. Moreover, the log2FC in [15] was -0.48; in assay [16], -0.53; in [17], -0.57; in assay [18] it was -0.65; in assay [19], -0.67; in assay [20], -0.8. In addition, the log2FC in [21] was -0.82; in assay [22], -0.84; in assay [23] it was -0.87; in assay [24], -0.98.

The values above are taken from ChEMBL document CHEMBL5674883, “The Heterochromatin Landscape in Migrating Cells and the Importance of H3K27me3 for Associated Transcriptome Alterations” (Cells, 2018).
